Only a selection was taken, and hits are over-represented in it overall.
HUVEC inhibit – inhibitors of HUVEC proliferation, primary screen, cell-based, 384-well; CellTiter-Glo luminescence, 72 h; stronger effect = lower value; viability, % at 10 µM (by protocol); 86,000 tested, 1.1% active;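 active = viability at or below 30%; inactive = viability above 30%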
H69AR inhibit – proliferation blockers of H69AR lung cancer cells, primary screen, cell-based, human, 86K library; viability, % at 10 µM; AID 598, 2007; 85,000 tested, 6% active; H69AR lung tumor viability, ATP luminescence, 72 h; stronger effect = lower value;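 active = viability at or below 40%; inactive = viability above 40%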;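 note: multidrug resistant small cell line overexpressing MRP-1 efflux transporter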
Fibroblast inh – antiproliferative effect on LL 47 fibroblasts – human, LL 47 cells, CellTiter-Glo luminescence, primary screen; viability, % at 10 µM; LL 47 human lung fibroblast viability, ATP luminescence; stronger effect = lower value; 85,000 tested, 1.1% active; AID 719, 2007;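 active = viability at or below 50% in the single dose screen; inactive = viability above 50%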;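 note: compound exposure lasted 72 h before the ATP readout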
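material = human LL 47 lung fibroblast cells | dosing = compounds added from tenfold dosing solution, 0.1% DMSO final | timing = overnight cell rest, 72 h compound treatment at 37 °C | measured by = CellTiter-Glo luminescence measuring cellular ATP | evaluation = % viability versus median cells-only luminescence | control set = cell-only wells, no compound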
HCT116 bCat-KO – primary screen for growth suppressors in beta-catenin knockout HCT116 cells (colon tumor, human); HCT116 beta-catenin knockout viability, CellTiter-Glo, 60 h; stronger effect = lower value; viability, % at 10 µM; 140,000 tested, 1.5% active;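 active = viability at or under a set limit, the compound median less 4 SD, cut at about 6% in these data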
Pyk2 oligo antag – antagonists of Pyk2 self-association, primary screen, Q293 cells, FERM NanoBiT luminescence, HTS; Protein-tyrosine kinase 2-beta (Homo sapiens), Q14289; stronger effect = lower value; z-score (the deposit names both 25 µM and 10 µM); 99,000 tested, 0.83% active;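 active = Z-score of -3 or lower, scaled per plate to the spread of control and sample wells; inactive = z-score above -3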;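 note: negative z-score means lost luminescence so less FERM oligomerization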
Target sequence (Q14289 whole entry, looked up): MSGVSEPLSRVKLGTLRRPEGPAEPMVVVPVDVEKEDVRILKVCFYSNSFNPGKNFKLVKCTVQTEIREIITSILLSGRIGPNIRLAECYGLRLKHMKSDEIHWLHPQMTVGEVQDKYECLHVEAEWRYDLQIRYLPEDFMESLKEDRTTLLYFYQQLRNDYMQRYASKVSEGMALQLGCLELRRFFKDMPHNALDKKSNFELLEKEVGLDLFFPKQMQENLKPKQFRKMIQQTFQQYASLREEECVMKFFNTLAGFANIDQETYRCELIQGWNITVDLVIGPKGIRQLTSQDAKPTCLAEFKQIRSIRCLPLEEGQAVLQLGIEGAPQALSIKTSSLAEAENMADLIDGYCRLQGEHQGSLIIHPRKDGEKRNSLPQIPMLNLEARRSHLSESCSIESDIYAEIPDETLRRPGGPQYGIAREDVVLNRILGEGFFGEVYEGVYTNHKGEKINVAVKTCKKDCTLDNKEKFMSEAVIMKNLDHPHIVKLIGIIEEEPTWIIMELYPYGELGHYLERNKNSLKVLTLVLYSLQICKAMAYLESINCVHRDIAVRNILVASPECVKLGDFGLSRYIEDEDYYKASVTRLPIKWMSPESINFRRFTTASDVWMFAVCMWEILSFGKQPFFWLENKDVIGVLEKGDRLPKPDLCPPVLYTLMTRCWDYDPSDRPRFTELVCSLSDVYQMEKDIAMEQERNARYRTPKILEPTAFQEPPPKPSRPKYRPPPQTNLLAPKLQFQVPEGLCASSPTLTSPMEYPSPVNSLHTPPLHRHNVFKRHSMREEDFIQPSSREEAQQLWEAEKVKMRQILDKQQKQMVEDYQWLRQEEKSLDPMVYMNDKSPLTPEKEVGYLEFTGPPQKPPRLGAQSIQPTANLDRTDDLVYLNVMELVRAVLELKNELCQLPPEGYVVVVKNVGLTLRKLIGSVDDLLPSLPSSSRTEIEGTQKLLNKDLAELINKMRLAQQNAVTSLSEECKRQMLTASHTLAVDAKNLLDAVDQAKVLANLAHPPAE
HCT116 PTEN-null – growth suppression of PTEN-null HCT116, primary screen, cell-based, CellTiter-Glo | HCT116 PTEN-null viability, 60 h; stronger effect = lower value | viability, % at 10 µM | 140,000 tested, 1.2% active | AID 827, 2007;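 active = viability at or below a set limit, 4 SD under the median of all tested compounds, cut at about 3.7% in these data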;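 note: PTEN knockout HCT116 line with beta catenin targeted HCT116 as companion control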
A number is an active result; . = inactive; / = no result shown.

SMILES	HUVEC inhibit	H69AR inhibit	Fibroblast inh	HCT116 bCat-KO	Pyk2 oligo antag	HCT116 PTEN-null
COc1ccc(N2C(=O)/C(=C/c3ccc([N+](=O)[O-])cc3)C=C2c2ccccc2)cc1	.	21	.	.	.	.
C/C(CCC12CC3CC(CC(C3)C1)C2)=N\NC(N)=S	.	13	.	.	.	.
Cc1ccc2[nH]c3c(c2c1)CN(C(=O)CN1CCN(c2cccc(C)c2C)CC1)CC3	.	.	.	.	.	.
Cc1ccccc1NS(=O)(=O)c1ccc(F)cc1	.	.	.	.	.	.
CCOc1cc(NC(=O)c2ccccc2C)c(OCC)cc1NC(=O)C1=Cc2ccccc2OC1	/	/	/	.	.	.
Cc1cc(C)c2nc(N3CCCN(C(=O)c4ccco4)CC3)c(C#N)cc2c1	.	34.6	.	.	.	.
Cc1cccc(-c2nc(CN3CCCC(C(=O)NC4CCCCCC4)C3)c(C)o2)c1 (stereo not given)	.	40	.	.	.	.
CCOc1cc(/C=C2/C(=O)ON=C2C)ccc1OCc1ccccc1F	.	23	43	.	.	.
CC(CN1CCN(C)CC1)OC(=O)c1ccccc1 (stereo not given)	.	.	.	.	.	.
O=C(c1ccco1)N1CCN(c2ncnc3c2[nH]c2ccc(Br)cc23)CC1	.	38.2	.	.	.	.
COc1ccc(CC(=O)NCc2cn3ccsc3n2)cc1	.	1.0	.	.	.	.
O=S(=O)(c1ccc2c(c1)OCCO2)N1CCC(c2nc3ccccc3[nH]2)CC1	.	/	.	.	.	.
COc1cc(CNC(C)(C)CO)cc(Br)c1OCc1ccc(Cl)cc1Cl	/	/	/	1.3	/	1.6
COc1ccc(CC(=O)Nc2cccc(-c3nnc(-c4ccco4)o3)c2)cc1	/	/	/	.	.	.
Cn1c(N2CCN(c3ccccn3)CC2)nc2c1c(=O)n(Cc1ccccc1Cl)c(=O)n2C	.	23	.	/	.	/
O=C(NCc1ccco1)/C(=C\c1cccnc1)NC(=O)c1ccccc1F	/	/	/	.	.	.
CC(C)c1c(Cl)c(O)c(-c2ccccc2)c(=O)n1-c1ccc(F)cc1	/	/	/	.	/	.
Cc1ccc(-n2ncc3c(NCc4ccc5c(c4)OCO5)ncnc32)c(C)c1	.	28.0	.	.	.	.
c1coc(CNc2nc(N3CCCCC3)nc3ccccc23)c1	.	5.3	.	.	.	.
Cc1ccc(C)c(NC(=O)/C(C#N)=C/c2ccc(Sc3nncn3C)c([N+](=O)[O-])c2)c1	/	/	/	.	/	.
CNc1nc(Nc2ccc(Br)cc2)nc(N)c1[N+](=O)[O-]	/	/	/	.	/	.
COc1cc2cc(/C=C/C(=O)c3ccco3)c(Cl)nc2cc1OC	.	7.9	.	.	.	.
CCc1ccc(OCC(=O)N/N=C\c2ccco2)c([N+](=O)[O-])c1	/	/	/	.	/	.
Cc1nc(SCC(=O)NC(=O)NCCC(C)C)c2c(-c3cccs3)csc2n1	/	/	/	.	/	.
CCc1nc2ccc(C(=O)O)cc2nc1CC	/	/	/	.	/	.
SMILES	HUVEC inhibit	H69AR inhibit	Fibroblast inh	HCT116 bCat-KO	Pyk2 oligo antag	HCT116 PTEN-null
CN1CCN(C2=Cc3cc(Cl)ccc3Sc3cc(F)ccc32)CC1	4.9	.	.	1.3	.	.
CN(C)CC(C(=O)c1ccccc1)c1ccccc1 (stereo not given)	.	0.1	17	1.4	.	1.0
O=C(NC1CCCCC1)C(c1cccs1)N(Cc1cccs1)C(=O)c1cccs1 (stereo not given)	.	.	.	.	-3.9	.
Cc1ccc(C(NC(=O)c2ccccc2)C(Cl)(Cl)Cl)cc1 (stereo not given)	/	/	/	.	/	.
O=C(Nc1nc2nccc(-c3ccccc3)n2n1)C(Cl)(Cl)Cl	/	/	/	.	/	.
C=CC(=O)N1c2ccccc2Sc2ccc(NC(=O)OCC)cc21	.	26	.	.	.	.
CCOc1ccc(N2CCn3c2nc2c3c(=O)n(CCc3ccccc3)c(=O)n2C)cc1	.	15	.	/	/	/
CCC(C)[C@H](NC(=O)Nc1cccc(Br)c1)C(=O)OC (stereo not given in full)	/	/	/	.	/	.
Cc1ccc(OCCN2CCN(CC(O)Cn3c4ccccc4c4ccccc43)CC2)cc1 (stereo not given)	/	/	/	1.2	/	1.4
COc1ccc(N2CCN(C(=O)c3ccc(N4C(=O)NC5CC4(C)Oc4ccccc45)cc3)CC2)cc1 (stereo not given)	.	.	/	.	.	.
FC(F)(F)c1nnc(-c2ccccc2)nc1Sc1ccccc1	/	/	/	1.6	.	1.3
COc1ccc(CCNC(=O)CSc2nnc(NC(C)=O)s2)cc1OC	/	/	/	.	/	.
COc1cc(OC)c(OC)cc1/C=N/Nc1ncnc2c1[nH]c1ccccc12	/	/	/	4.2	/	.
CCOC(=O)c1c(-c2ccc(C)o2)csc1NC(=O)CN1CCN(CC)CC1	.	.	.	.	.	.
Cc1nonc1NC(=O)CSc1nc(C2CCCCC2)nc2ccccc12	.	14.7	.	.	.	.
O=C(O)c1cccc(Oc2ccccc2[N+](=O)[O-])c1	/	/	/	.	/	.
FC(F)(F)c1cccc(-c2nnc(-c3ccccc3)c(N3CCOCC3)n2)c1	/	/	/	.	-3.9	.
O=C(C[n+]1cc2ccccc2c2ccccc21)c1ccccc1	/	/	/	.	.	.
CC(=O)Nc1ccc(S(=O)(=O)NC2=C(N3CCN(c4ccc(F)cc4)CC3)C(=O)c3ccccc3C2=O)cc1	4.8	.	.	2.0	/	2.1
N#Cc1c(N)nc(SCC(=O)C23CC4CC(CC(C4)C2)C3)c(C#N)c1-c1ccc(Cl)cc1	.	16	.	.	.	.
COc1ccc(C(=O)Nc2oc(-c3ccccc3)c(-c3ccccc3)c2C#N)cc1	.	.	.	.	.	.
Nc1cccc(Nc2nc(OC(C(F)(F)F)C(F)(F)F)nc(OC(C(F)(F)F)C(F)(F)F)n2)c1	.	1.5	.	.	.	2.4
COc1ccc(NC(=O)CSc2nc3ccccc3c(=O)n2CCC(=O)N2CCCCC2)cc1	.	39.6	.	.	.	.
Cc1ccc(S(=O)(=O)/N=C2/C=C(C3C(=O)CC(C)(C)CC3=O)C(=O)c3ccccc32)cc1	.	.	.	.	.	.
CCOC(=O)c1cc(C#N)c(N)nc1C	.	.	.	.	.	.
SMILES	HUVEC inhibit	H69AR inhibit	Fibroblast inh	HCT116 bCat-KO	Pyk2 oligo antag	HCT116 PTEN-null
Cc1cc(NCc2ccccn2)ccc1Br	/	/	/	.	.	.
O=C(Nc1cccc(Br)c1)c1ccc(Cl)c(S(=O)(=O)N2CCOCC2)c1	.	.	.	.	.	.
CCCOc1c(OC)cccc1C1CC(=O)Nc2cc3c(cc21)OCO3 (stereo not given)	.	17	.	.	.	.
O=C1c2cc([N+](=O)[O-])cc3cc([N+](=O)[O-])cc(c23)C(=O)N1c1ccccn1	/	/	/	.	/	.
N/C(Cc1ccccc1)=N\OC(=O)c1cccc2ccccc12	/	/	/	.	/	.
COc1ccc(N2CCN(c3ncnc4c3[nH]c3ccccc34)CC2)cc1	.	.	.	.	-3.47	.

From PubChem
